This is one part of a sample in which hits are shown more often than they occur.
MPTP block: permeability transition pore inhibition; isolated mouse mitochondria, Ca2+ swelling absorbance, 30 min; inhibition, % at 10 µM; AID 602449; 1.4% of 360,000 active;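 active = inhibition of 50% or more, scaled per plate between neutral and stimulator controls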;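 also: 0% = DMSO wells given calcium and 100% = 1 mM EGTA wells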
Hep lipid drop: modulators of hepatic lipid droplet formation; 0.4% of 240,000 active; AID 1656; AML12 mouse hepatocytes, oleate lipid droplets, BODIPY imaging; inhibition, % at 6.5 µM;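 active = lipid droplet intensity inhibited by at least 50%, with more than 500 cells counted; inconclusive = wells with under 300 cells, treated as cytotoxic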
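Assay system: AML12 hepatocytes (mouse) / Also added: 100 µM oleic acid challenge / Times: overnight treatment with compound plus oleate / Detection: high-content imaging of BODIPY-stained droplets and DAPI nuclei / Evaluation: % inhibition of lipid droplet signal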
Redox H2O2 prof: compounds producing H2O2 with reducing agent – biochemical, NIH compound library profiling, artefact control for MLSCN library redox annotation, primary screen; DTT-dependent redox cycling H2O2, phenol red/HRP absorbance; 100% = 100 µM peroxide control, 0% = buffer; activation, % at 10 µM; 0.03% of 200,000 active; AID 878;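 active = activation of at least 50% relative to the plate's high and low controls in the primary single-dose screen; inactive = activation below 50%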;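 also: compound incubated with DTT at 0.8 mM final as the reducing agent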
T cruzi inh: blocks replication of Trypanosoma cruzi. AID 1885. inhibition, % (test concentration not listed). 1.4% of 300,000 active. T. cruzi beta-gal in NIH3T3, luminescence, 90 h;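 active = mean inhibition across valid replicates above about 55%, limit read from the data; inconclusive = mean below that limit but half or more replicates reach it; inactive = mean below it, under half of replicates reach it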;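 also: signal also drops with host cell toxicity which is not excluded here; 0% = plate median of DMSO wells and 100% = zero luminescence signal; higher percent means less beta-gal luminescence so fewer parasites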
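Incubation – ≥90 h infection period, 3 h prior cell attachment · System – NIH/3T3 fibroblasts plus reporter T. cruzi · Doses – compound pinned at 50 nL/well, DMSO · Read-out basis – percent inhibition of parasite-derived β-gal signal · Signal – luminescent β-galactosidase signal after 60 min lysis · Also added – 5000 T. cruzi trypomastigotes/well · Medium – Low-serum DMEM with 2% FBS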
Lmaj promast: inhibitors of Leishmania major promastigote growth | AID 1063 | inhibition, % at 10 µM | 9% of 200,000 active | Leishmania major promastigotes, resazurin fluorescence viability; in the data active = inhibition above about 50%;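 also: promastigotes grown with compound for 44 hours at 28 °C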
Rh123 counter: Rhodamine 123 counter-screen of mitochondrial pore hits | AID 624504 | shares compounds with MPTP block | 78% of 5,000 active | isolated mitochondria, membrane potential, Rhodamine 123 fluorescence | inhibition, % at 10 µM; in the data active = inhibition above about 22%;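 also: 0% = DMSO vehicle and 100% = positive control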
MPTP swell DR: MPTP inhibition, dose response swelling confirmation | shares compounds with MPTP block | isolated mitochondria swelling, absorbance | IC50, µM | 58% of 780 active | AID 651561; in the data active = IC50 below about 20 µM
MPTP counter DR: MPTP inhibitor counter-screen activity, dose response. shares compounds with MPTP block. isolated mitochondria counterscreen, fluorescence read-out. IC50, µM. 49% of 780 active; in the data active = IC50 below about 80 µM
Starred values were filed as active, the others as inactive; ? = inconclusive; / = not tested or not shown.

SMILES	MPTP block	Hep lipid drop	Redox H2O2 prof	T cruzi inh	Lmaj promast	Rh123 counter	others
CC1CC(C)(C)CC2(C1)NC(=S)N(c1ccccc1)N2 (stereo not drawn)	1	16	0	-3	4	/
Fc1ccc(NC(=S)Nc2ccc(Cl)cc2)cc1	80*	-22	-1	-49	63*	107*
O=C(NNC(=O)c1ccncc1)Nc1ccc(Br)cc1	87*	/	/	/	/	102*
CCOC(=O)c1nc(C)nc(Sc2n[nH]c(-c3cc(C(F)(F)F)cc(C(F)(F)F)c3)n2)c1C	65*	5	/	-8	/	72*
COc1ccc(/C=C2/C(=O)N(c3nc4ccccc4s3)N=C2CSc2ccc(Cl)cc2)cc1	91*	-1	1	4	100*	56*
CCCNC(=O)c1cc(S(=O)(=O)N2CCc3ccccc32)cn1C	71*	-40	/	-4	/	44*
COCCCNC(=S)N1CCN(c2nc(-c3ccc(Cl)cc3)cs2)CC1	76*	/	/	/	/	78*
N#Cc1ccccc1OCC(=O)Nc1ccccc1C(=O)NC1CC1	-1	/	/	-1	/	/
CCCCOc1ccc(C(=O)Nc2ccncc2)cc1	102*	-53	0	-35	7	111*
c1csc(CNc2nc(NCC3CCCCC3)c3sccc3n2)c1	51*	/	/	/	/	91*
CC(=O)c1cccc(NC(=S)NCCc2ccc(Cl)cc2)c1	83*	-16	0	-8	-1	100*
CC(C)CN1CCN(Cc2nc(C(C)C)cs2)CC1CCO (stereo not drawn)	0	6	-2	4	7	/
CC[C@H](C)[C@@H](CN[C@H](C)CNC)NCCC(c1ccccc1)c1ccccc1	101*	-14	/	-4	/	-17	MPTP swell DR=3.8*;MPTP counter DR=>80
COc1ccc2c(Cl)c(C(=O)NN3CCN(C)CC3)sc2c1	7	-90	0	?	3	/
C/C(CCN1CCc2nc(-c3ccccc3)c(-c3ccccc3)cc2C1)=N\O[C@@H](C)c1cn([C@H](CO)Cc2ccccc2)nn1	/	-7	1	0	10	/
COc1ccc(C(=O)C(=O)N2CCN(c3ccccc3F)CC2)cc1	2	/	/	/	/	/
Clc1cccc(/C(Cc2nc3ccccc3[nH]2)=N\Nc2ccccc2)c1	97*	7	0	5	40	62*
Cc1cc(=O)oc2c(C(=O)/C=C\c3cccs3)c(O)ccc12	-1	7	0	-14	34	/
COc1cc(NC(=O)c2ccccc2)c(OC)cc1NC(=O)CN1C(=O)N(C)C2(CCCCC2)C1=O	-2	/	/	/	/	/
Cc1ccc(N2CCN(c3ccc(NC(=O)CCC(=O)O)cc3)CC2)cc1	0	4	0	-5	-5	/
CCCCn1c(N)c(N(CC(C)C)C(=O)C2CC(=O)N(Cc3ccccc3)C2)c(=O)[nH]c1=O (stereo not drawn)	0	/	/	-3	/	/
CC1(C)CC(=O)C(=Cc2cn(CCC#N)nc2-c2ccc(Cl)cc2)C(=O)C1	77*	14	0	-5	0	59*
O=C(Nc1cccc(Cl)c1)Nc1nccs1	72*	-15	0	-16	6	92*
O=[N+]([O-])c1ccc(SNc2ccccc2)c([N+](=O)[O-])c1	36	/	/	/	/	/
CCOC(=O)c1c(NC(=O)c2ccccc2Cl)sc2c1CCc1ccccc1-2	2	-3	1	23	-4	/
SMILES	MPTP block	Hep lipid drop	Redox H2O2 prof	T cruzi inh	Lmaj promast	Rh123 counter	others
Cc1ccc(SCC2(O)CCN(S(=O)(=O)c3ccc(Cl)cc3)CC2)cc1	26	-17	1	11	3	/
COc1ccc(CN2C[C@@H](CO)O[C@@H](n3cnc4c(NCc5ccc(F)cc5)ncnc43)C2)cc1	0	/	/	/	/	/
O=C(Nc1ccc(Cl)cc1)Nc1nnc(CSCc2ccccc2Cl)s1	79*	-6	1	-1	-5	57*
CCCCCc1ccc(CC(=O)Nn2c(C)nc3ccccc3c2=O)cc1	72*	24	1	1	-3	68*
O=C(Nc1cccc2ccccc12)c1csc([C@@H]2C[C@H](O)[C@@H](CO)O2)n1	-2	/	/	/	/	/
O=C1COc2ccc(S(=O)(=O)Nc3cccc(Cl)c3)cc2N1	2	-16	/	9	/	/
CCCCOc1ncnc2c1[nH]c1ccc(C)cc12	83*	-88	/	13	/	56*
CCn1c(COc2cccc(C)c2C)nnc1SCC(=O)N1CCN(c2ccc(OC)cc2)CC1	60*	/	-4	23	2	43*
Nc1nnc(SCc2ccc([N+](=O)[O-])cc2)s1	2	25	0	-8	1	/
O=C(O)c1c(C(=O)N2N=C3/C(=C/c4ccccc4)CCCC3C2c2ccccc2)cccc1[N+](=O)[O-] (stereo not drawn)	1	9	-1	-13	-4	/
O=C(NC(NC1CCS(=O)(=O)C1)C(Cl)(Cl)Cl)c1ccc(Br)cc1 (stereo not drawn)	91*	/	1	12	44	102*
COc1ccc(COc2cc(-c3cccc(OC)c3)nc3ccc(NC(=O)c4ccc(Cl)cc4)cc23)cc1	0	-12	1	8	7	/
CCCCC(CC)Cn1c(O)c(/C=C2\C=NN=C2c2ccccc2)sc1=S (stereo not drawn)	55*	1	0	53	5	-2	MPTP swell DR=16*;MPTP counter DR=>80
O=C(NNC(=O)c1cccnc1)Nc1ccc([N+](=O)[O-])cc1	102*	7	0	-6	-3	102*
CN1CCN(/N=C/c2ccc(Br)cc2)CC1	1	-5	-2	16	4	/
CCn1nc([N+](=O)[O-])c2c(-c3nc4ccccc4o3)c(N)n(CCCOC)c2c1=O	2	6	1	35	-3	/
CCO/C(=C/c1sc2ccc(OC)cc2[n+]1CCCS(=O)(=O)[O-])CC	-1	12	0	-7	-6	/
N#CC1=C(N)NC(SCc2ccc(Br)cc2)=C(C#N)C12CCCCC2	92*	-13	-1	66*	98*	79*
COCCCN(C(=S)Nc1cc(Cl)cc(Cl)c1)C(C)c1ccncc1 (stereo not drawn)	93*	14	0	-18	25	99*
Cc1csc2ncnc(N3CCN(S(=O)(=O)c4cccc(C(F)(F)F)c4)CC3)c12	97*	-36	/	1	/	93*
CCOC(=O)N1CCC(N2C(=O)c3ccccc3C2Nc2cc(C)cc(C)c2)CC1 (stereo not drawn)	1	-1	/	-2	/	/
OCC1(Cc2ccccc2)CCCN(Cc2cn[nH]c2-c2ccccc2)C1 (stereo not drawn)	1	-21	-1	17	1	/
O=C(CSc1ccc(-c2ccccn2)nn1)c1ccccc1	2	-1	-1	6	46	/
CC(C)(C)CC(C)(C)NC(=O)Nc1cccc([N+](=O)[O-])c1	90*	2	1	33	11	84*
CC(C)c1ccc(CNc2nc(NCC3CC3)nc3ccsc23)cc1	80*	/	/	/	/	99*
CCOC(=O)Cn1cnc(-c2ccc([N+](=O)[O-])cc2)c1	-1	-4	0	-3	12	/
O=C(N/N=C/c1cc([N+](=O)[O-])ccc1O)NC12CC3CC(CC(C3)C1)C2	74*	-4	-1	4	33	44*
Oc1ccc(/C=N/Nc2ncnc3c2ncn3Cc2ccccc2)cc1O	2	15	1	-8	7	/

Bioassay records from PubChem BioAssay.
